The source made the active and inactive calls. No cut-off for these calls is given here. A value given as a limit tells only on which side of the number the result lay.

We go through eight molecules from ChEMBL document CHEMBL3621200, “Toward the discovery of dual HCMV-VZV inhibitors: Synthesis, structure activity relationship analysis, and cytotoxicity studies of long chained 2-uracil-3-yl-N-(4-phenoxyphenyl)acetamides” (Bioorg Med Chem, 2015).

Data set [1] has as its system HEL. As to the kind of experiment: Cytotoxicity against Varicella zoster virus infected HEL cells assessed as cell growth inhibition incubated for 3 days by coulter counter method. To be noted: human, 72 h.
A short description of data set [2]: Cytotoxicity against Varicella zoster virus infected HEL cells assessed as alteration of cell morphology incubated for 3 days by microscopy. The note with it: human, HEL cells infected with Varicella zoster virus. Type of data set: cell-based. The gist of the method: (§1)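 Cytotoxicity was given as the minimum cytotoxic concentration (MCC): the compound concentration causing a microscopically detectable change in HEL cell morphology.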

In data set [3] the test system is HEL. Briefly: Cytotoxicity against human cytomegalovirus infected HEL cells assessed as cell growth inhibition incubated for 3 days by coulter counter method. To be noted: 72 h. Type of data set: cell-based. The procedure, abridged:
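HEL cells were seeded at 5 × 10^3 cells/well and left to adhere and proliferate for 24 h, then compound-containing medium was added. After 3 days at 37 °C, cells were counted with a Coulter counter.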

The next data set has as its system Vaccinia virus. As to the kind of experiment: Antiviral activity against Vaccinia virus Lederle. It counts as functional, organism-based. To be noted: Orthopoxvirus vaccinia. The procedure, abridged: (§2)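 Confluent cell monolayers (HEL, Vero, HeLa or MDCK) in 96-well plates were infected with 100 CCID50 of virus in the presence of varying compound concentrations. Cytopathicity was scored once it reached completion in untreated infected controls.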

The test system of data set [4] is Human herpesvirus 2 strain G. Briefly: Antiviral activity against HSV2 G Lyons. It counts as functional, organism-based.
Data set [5] concerns Human immunodeficiency virus 2. Briefly: Antiviral activity against HIV2 ROD infected in human CEM cells assessed as reduction in virus- induced cytopathicity incubated for 4 to 5 days by microscopy based virus syncytium formation assay. To be noted: ISOLATE ROD, CCRF-CEM. It counts as functional, organism-based. The gist of the method:
(§3)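 CEM cells at ~3 × 10^5 cells/mL, infected with 100 CCID50 of HIV per mL in the presence of compound dilutions. Incubated 4–5 days at 37 °C in humidified CO2. Syncytium (giant cell) formation scored by microscopy.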

Another data set relates to Influenza B virus. Briefly: Antiviral activity against Influenza B virus. Type of data set: functional, organism-based. The procedure, abridged: as §2
The subject of data set [6] is Human immunodeficiency virus 1. Briefly: Antiviral activity against HIV1 3B infected in human CEM cells assessed as reduction in virus- induced cytopathicity incubated for 4 to 5 days by microscopy based virus syncytium formation assay. It counts as functional, organism-based. The note with it: CCRF-CEM. The gist of the method:
as §3

Data set [7] concerns Human betaherpesvirus 5. As to the kind of experiment: Antiviral activity against human cytomegalovirus AD169 infected in HEL cells assessed as reduction in viral plaque formation. It counts as functional, organism-based. To be noted: Human betaherpesvirus 5, AD169, HEL. The procedure, abridged:
(§4)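 Confluent HEL fibroblasts were infected with 100 PFU of HCMV in the presence of varying compound concentrations. Plaques were counted once plaque formation was complete in untreated infected controls.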

A further data set concerns Influenza A virus. As to the kind of experiment: Antiviral activity against Influenza A virus H1N1. Type of data set: functional, organism-based. The procedure, abridged:
as §2

For a further data set, the system named is Human respirovirus 3. Briefly: Antiviral activity against Parainfluenza 3 virus. Type of data set: functional, organism-based.
The test system of data set [8] is Vesicular stomatitis virus. As to the kind of experiment: Antiviral activity against Vesicular stomatitis virus. It counts as functional, organism-based. The procedure, abridged: as §2
Another data set relates to Sindbis virus. Briefly: Antiviral activity against Sindbis virus. It counts as functional, organism-based.
The test system of a further data set is Human alphaherpesvirus 1. Briefly: Antiviral activity against HSV1 KOS. It counts as functional, organism-based. The gist of the method:
(§5)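 Confluent cell monolayers in 96-well plates were inoculated with 100 CCID50 of virus together with varying compound concentrations. Cytopathicity was scored once it reached completion in untreated infected controls.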

A further data set relates to Coxsackievirus B4. Briefly: Antiviral activity against Human coxsackievirus B4. Type of data set: functional, organism-based.
The next data set relates to Influenza A virus H3N2. Briefly: Antiviral activity against Influenza A virus H3N2. It counts as functional, organism-based. The gist of the method: as §2
Data set [9] in a line: Cytotoxicity against human cytomegalovirus infected HEL cells assessed as alteration of cell morphology incubated for 3 days by microscopy. It counts as cell-based. The note with it: HEL cells infected with human cytomegalovirus. The procedure, abridged:
as §1

Data set [10] relates to Mammalian orthoreovirus 1. As to the kind of experiment: Antiviral activity against Reovirus 1. It counts as functional.
Another data set relates to Punta Toro virus. Briefly: Antiviral activity against Punta Toro virus. It counts as functional, organism-based.
The subject of another data set is Human alphaherpesvirus 2. Briefly: Antiviral activity against HSV2 Lyons. Type of data set: functional, organism-based. The procedure, abridged: as §5
In data set [11] the test system is Human betaherpesvirus 5. As to the kind of experiment: Antiviral activity against human cytomegalovirus Davis infected in HEL cells assessed as reduction in viral plaque formation. Type of data set: functional, organism-based. The note with it: Human betaherpesvirus 5, Davis. The gist of the method:
as §4

The subject of another data set is Feline coronavirus. Briefly: Antiviral activity against Feline coronavirus. It counts as functional, organism-based.

On to `O=c1[nH]c(=O)n([C@H]2C[C@H](O)[C@@H](CO)O2)cc1/C=C/Br` [BRIVUDINE], for which the CC50 with HEL [1] was at least 79.3 µM. In addition, the MCC at 72 h in data set [2] was above 300 µM.
`O=C(Cn1c(=O)ccn(CCCCCOc2ccccc2)c1=O)Nc1ccc(Oc2ccccc2)cc1`: the cytotoxic concentration (CC50) with HEL [3] is 5.4 µM. Besides, the inhibition entry (in the data set on Vaccinia virus; in [4]; in [5]; with Influenza B virus; in data set [6]; with Influenza A virus) was “inactive” each time. The inhibition result (in the data set on Human respirovirus 3; in [8]; with Sindbis virus; in the data set on Human alphaherpesvirus 1; in the data set with Coxsackievirus B4; in the data set on Influenza A virus H3N2) was “inactive” throughout. Besides, the inhibition entry (in data set [10]; in the data set with Punta Toro virus; in the data set with Human alphaherpesvirus 2; in the data set on Feline coronavirus) was “inactive” in each case. The EC50 worked out at 3600 nM with Human betaherpesvirus 5 [7] and 4000 nM in the data set on Human betaherpesvirus 5 [11]. Moreover, the MCC at 72 h in [9] is at least 20 µM; in data set [2] it was above 100 µM.
On to `N#Cc1ccc(OCCCCCn2ccc(=O)n(CC(=O)Nc3ccc(Oc4ccccc4)cc3)c2=O)cc1`, for which the 50% cytotoxic concentration (CC50) in the data set on HEL [3] was found to be 4.9 µM. In addition, the inhibition entry (in the data set with Vaccinia virus; in data set [4]; in data set [5]; with Influenza B virus; in data set [6]; in the data set on Influenza A virus) was “inactive” in each case. Further, the inhibition entry (in the data set on Human respirovirus 3; in [8]; with Sindbis virus; with Human alphaherpesvirus 1; with Coxsackievirus B4; in the data set on Influenza A virus H3N2) was “inactive” each time. Moreover, the inhibition entry (in [10]; with Punta Toro virus; with Human alphaherpesvirus 2; in the data set with Feline coronavirus) was “inactive” each time. Moreover, the concentration for a half-maximal effect (EC50) came out at 530 nM with Human betaherpesvirus 5 [7] and 440 nM in the data set on Human betaherpesvirus 5 [11]. For the same molecule, the results for the MCC at 72 h in data set [9] and in data set [2] were at least 4 µM and above 100 µM, respectively.
For the molecule `O=C(Cn1c(=O)ccn(CCCCCOc2ccc(Br)cc2)c1=O)Nc1ccc(C(=O)c2ccccc2)cc1`, the CC50 in the data set with HEL [3] amounted to 5.8 µM. Also, the inhibition result (with Vaccinia virus; in data set [4]; in data set [5]; in the data set with Influenza B virus; in [6]; in the data set with Influenza A virus) was “inactive” throughout. For the same molecule, the inhibition result (in the data set with Human respirovirus 3; in [8]; in the data set on Sindbis virus; in the data set with Human alphaherpesvirus 1; with Coxsackievirus B4; in the data set on Influenza A virus H3N2) was “inactive” each time. Moreover, the inhibition result (in data set [10]; in the data set with Punta Toro virus; in the data set with Human alphaherpesvirus 2; with Feline coronavirus) was “inactive” throughout. For the same molecule, the half-maximal effective concentration (EC50) in the data set on Human betaherpesvirus 5 [7] came out at 1790 nM; in the data set on Human betaherpesvirus 5 [11], 1640 nM. Besides, the MCC at 72 h in data set [9] is at least 20 µM; in data set [2], above 100 µM.
`O=C(Cn1c(=O)ccn(CCCCOCc2ccc(Br)cc2)c1=O)Nc1ccc(Oc2ccccc2)cc1`: in the data set on HEL [3], the CC50 worked out at 4.8 µM. Further, the inhibition result (in the data set with Vaccinia virus; in data set [4]; in data set [5]; in the data set with Influenza B virus; in [6]; with Influenza A virus) was “inactive” each time. For the same molecule, the inhibition entry (with Human respirovirus 3; in [8]; in the data set with Sindbis virus; in the data set on Human alphaherpesvirus 1; in the data set with Coxsackievirus B4; in the data set with Influenza A virus H3N2) was “inactive” in each case. The inhibition entry (in data set [10]; in the data set on Punta Toro virus; with Human alphaherpesvirus 2; in the data set on Feline coronavirus) was “inactive” in each case. Besides, the concentration for a half-maximal effect (EC50) in the data set on Human betaherpesvirus 5 [7] is 1800 nM; in the data set with Human betaherpesvirus 5 [11], at least 1200 nM. For the same molecule, the values for the MCC at 72 h in [9] and in [2] were at least 4 µM and above 100 µM, respectively.
As to `O=C(Cn1c(=O)ccn(CCCOc2ccc(Br)cc2)c1=O)Nc1ccc(Oc2ccccc2)cc1`, the CC50 in the data set on HEL [1] and in the data set with HEL [3] was 15.2 µM throughout. Also, the inhibition entry (in the data set on Vaccinia virus; in [4]; in [5]; in the data set on Influenza B virus; in data set [6]; in the data set with Influenza A virus) was “inactive” in each case. Moreover, the inhibition result (with Human respirovirus 3; in data set [8]; with Sindbis virus; in the data set with Human alphaherpesvirus 1; in the data set on Coxsackievirus B4; in the data set on Influenza A virus H3N2) was “inactive” in each case. For the same molecule, the inhibition entry (in [10]; with Punta Toro virus; in the data set with Human alphaherpesvirus 2; in the data set with Feline coronavirus) was “inactive” throughout. For the same molecule, the MCC at 72 h in [9] and in data set [2] was at least 100 µM each time. Besides, the EC50 in the data set with Human betaherpesvirus 5 [11] is 3900 nM.
As for `O=C(Cn1c(=O)ccn(CCCCCCCCOc2ccc(Br)cc2)c1=O)Nc1ccc(Oc2ccccc2)cc1`, the cytotoxic concentration (CC50) in the data set on HEL [1] turned out to be 11.7 µM. Further, the inhibition result (in the data set with Vaccinia virus; in [4]; in data set [5]; in the data set with Influenza B virus; in data set [6]; with Influenza A virus) was “inactive” each time. Also, the inhibition result (in the data set on Human respirovirus 3; in data set [8]; in the data set on Sindbis virus; with Human alphaherpesvirus 1; in the data set with Coxsackievirus B4; in the data set with Influenza A virus H3N2) was “inactive” in each case. Besides, the inhibition entry (in data set [10]; in the data set with Punta Toro virus; in the data set on Human alphaherpesvirus 2; with Feline coronavirus) was “inactive” throughout. Further, the half-maximal effective concentration (EC50) in the data set on Human betaherpesvirus 5 [7] and in the data set with Human betaherpesvirus 5 [11] was below 32 nM each time. For the same molecule, the MCC at 72 h in data set [9] is at least 0.16 µM; in data set [2], 0.8 µM.
Regarding `O=C(Cn1c(=O)ccn(CCCCCOc2ccc(Br)cc2)c1=O)Nc1ccc(Cc2ccccc2)cc1`, the CC50 in the data set on HEL [3] was 8.7 µM. For the same molecule, the inhibition result (with Vaccinia virus; in data set [4]; in [5]; in the data set with Influenza B virus; in data set [6]; with Influenza A virus) was “inactive” each time. In addition, the inhibition entry (in the data set with Human respirovirus 3; in data set [8]; in the data set with Sindbis virus; in the data set on Human alphaherpesvirus 1; in the data set with Coxsackievirus B4; in the data set with Influenza A virus H3N2) was “inactive” throughout. Further, the inhibition result (in [10]; with Punta Toro virus; in the data set with Human alphaherpesvirus 2; in the data set on Feline coronavirus) was “inactive” throughout. Further, the values for the EC50 in the data set on Human betaherpesvirus 5 [7] and in the data set with Human betaherpesvirus 5 [11] were 440 nM and 570 nM, respectively. Moreover, the MCC at 72 h in data set [9] was 4 µM; in [2], at least 4 µM.
